SR-BI HDL uptake = mouse SR-BI HDL lipid transfer inhibition | Q61009 | ldlA[mSR-BI] CHO cells, DiI-HDL uptake fluorescence, 3 h | inhibition, % at 12.5 µM | hit rate 0.96% among 320,000 | AID 488896;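 active = mean replicate inhibition of at least 70% and a set share of replicates each scoring 70 or more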
Target sequence (Q61009 whole entry, looked up): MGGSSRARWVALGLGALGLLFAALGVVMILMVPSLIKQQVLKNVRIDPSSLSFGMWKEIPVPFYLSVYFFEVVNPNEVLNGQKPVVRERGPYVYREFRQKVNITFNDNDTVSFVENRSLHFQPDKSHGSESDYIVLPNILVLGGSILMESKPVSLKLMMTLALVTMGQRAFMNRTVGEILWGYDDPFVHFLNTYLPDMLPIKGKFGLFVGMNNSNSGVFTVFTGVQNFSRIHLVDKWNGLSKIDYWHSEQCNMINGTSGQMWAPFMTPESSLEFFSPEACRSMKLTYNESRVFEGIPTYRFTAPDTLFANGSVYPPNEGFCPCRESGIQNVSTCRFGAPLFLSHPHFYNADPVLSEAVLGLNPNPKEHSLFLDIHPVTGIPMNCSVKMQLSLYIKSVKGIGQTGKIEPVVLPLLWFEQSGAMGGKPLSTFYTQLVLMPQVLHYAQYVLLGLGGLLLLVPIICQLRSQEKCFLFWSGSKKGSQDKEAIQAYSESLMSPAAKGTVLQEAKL
Yeast superoxide = yeast age-related superoxide inhibition as caloric restriction mimetic | S. cerevisiae aged cells, superoxide DHE fluorescence; hits give low values | superoxide response (% of plate mean), % at 10 µM | hit rate 0.18% among 330,000;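 active = superoxide response under a set limit, about three screen SD below normal, cut at about 65% in these data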;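 note: yeast aged for seven days with compound at 30 °C before DHE staining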
AHR activator = human AHR activation; P35869; AHR-responsive luciferase reporter cells, luminescence; activation, % at 5 µM; hit rate 2.5% among 320,000; in the data active = activation above about 47%
SMARCA2 act = activators of SMARCA2 function. hit rate 1% among 370,000. AID 652017. activation, % at 9.1 µM. MG213 cells, MMTV-luciferase reporter, dexamethasone, overnight; in the data active = activation above about 7.8%
Lipid droplet = hepatic lipid droplet formation modulation; AML12 mouse hepatocytes, oleate lipid droplets, BODIPY imaging; hit rate 0.4% among 240,000; inhibition, % at 6.5 µM; AID 1656;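 active = lipid droplet intensity inhibited by at least 50%, with more than 500 cells counted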
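Material: mouse AML12 hepatocyte cell line, fixed after treatment; Timing: compound with oleate, overnight; Technique: high-content imaging of BODIPY-stained droplets and DAPI nuclei; Probe or stimulus: oleate, 100 µM final; Dosing: compound at 6.5 µM only.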
SR-BI DiI-HDL act = SR-BI HDL lipid transfer activation. CHO ldlA[mSR-BI] cells, DiI-HDL uptake fluorescence, 3 h; 100 = double the neutral-control signal. AID 504775. hit rate 0.096% among 320,000. activation, % at 12.5 µM;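 active = mean replicate activation of at least 60% and every replicate at or above 60%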
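Test system: SR-BI-overexpressing, LDLR-lacking CHO cells. Measured by: DiI fluorescence, bottom read. Medium: Ham's F12 with 0.5% BSA, HEPES 25 mM, pH 7.4. Timing: 3 h uptake period with compound, 37 °C.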
AHR act confirm = human AHR activation, confirmation; activation, % at 9 µM; human cells, AHR-responsive luciferase reporter, luminescence; hit rate 87% among 2,300; shares compounds with AHR activator; in the data active = activation above about 49%;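 note: HepG2 hepatoma cells carrying a DRE-driven firefly luciferase reporter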
PXR counter = activates human PXR in AHR activator counter-screen. AID 434939. shares compounds with AHR activator. cell-based PXR reporter, luciferase luminescence. activation, % at 11.6 µM. hit rate 88% among 2,300; in the data active = activation above about 11%;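 note: human hepatoma DPX-2 cells expressing full-length human PXR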
Large screens that a line does not name were inactive (follow-up assays come after a bar, where shown). This is a sample that favours compounds with a hit; in the whole collection about 4.3% have one here.

O=C(NCCOc1ccccc1)C1Nc2ccc(C(F)(F)F)cc2C2c3ccccc3CC12 (stereo unspecified)	AHR activator 87 (no result: Lipid droplet) | AHR act confirm inactive | PXR counter 78
O=C(N/N=C/c1ccco1)c1ccc(NC(=O)c2ccccc2Cl)cc1	none
Fc1ccccc1Nc1nc2ccccc2n2nnnc12	AHR activator 96.2 (no result: Lipid droplet) | AHR act confirm 73.6 | PXR counter 11.0
C=CCn1c(O)c(N=NC(=O)CNC(=O)c2ccncc2)c2ccccc21	AHR activator 99 | AHR act confirm 70 | PXR counter 43
COc1ccc(CNc2nc3ccccc3n2C(C)C)c(O)c1	none
Cc1cc(C)c(C#N)c(SCc2ccccc2C)n1	none
COCCCNC(=O)c1cccn2c(=O)c3cc4ccccc4cc3nc12	AHR activator 92 (no result: Lipid droplet) | AHR act confirm 147 | PXR counter 13
Clc1ccc(-c2cn3cc(Br)ccc3n2)cc1Cl	AHR activator 90 | AHR act confirm 137 | PXR counter 16
Cc1cccc2sc(N3CCN(C(=O)C4COc5ccccc5O4)CC3)nc12 (stereo unspecified)	none (no result: Lipid droplet)
O=C(/C=C\c1ccccc1)Nc1nccs1	AHR activator 111 | AHR act confirm 73 | PXR counter 21
COC(=O)c1cc2c(c3c4ccccc4n(S(=O)(=O)c4ccccc4)c13)C(=O)N(Cc1ccc(N(C)C)cc1)C2	none (no result: SR-BI HDL uptake, Yeast superoxide, AHR activator, Lipid droplet, SR-BI DiI-HDL act)
CC(C)(C)NC(=S)N/N=C/c1c(Cl)cccc1Cl	AHR activator 103 | AHR act confirm inactive | PXR counter 131
Nc1[nH]c(C(=O)c2ccccc2)c(-c2ccccn2)c1C(=O)c1c[nH]c2ccccc12	none (no result: SR-BI HDL uptake, Yeast superoxide, AHR activator, Lipid droplet, SR-BI DiI-HDL act)
Cn1c(-c2ccc(Br)o2)nc2cc(Br)ccc21	AHR activator 116 (no result: Lipid droplet) | AHR act confirm 125 | PXR counter 20
c1ccc(-c2nc(NCc3ccco3)c3oc4ccccc4c3n2)cc1	AHR activator 88 (no result: Lipid droplet) | AHR act confirm 105 | PXR counter 35
CCOc1ccc(N=C(NN)c2ccc3ccccc3n2)cc1	AHR activator 108 | AHR act confirm 110 | PXR counter 19
CCOc1cc(N)c(Cl)cc1C(=O)NCC1CN(Cc2ccc(F)cc2)CCO1 (stereo unspecified)	AHR activator 90.3 (no result: Lipid droplet) | AHR act confirm 63.2 | PXR counter 180.8
CC[C@@H](CCCCCCCn1ccc2ccccc21)CCC(=O)N(c1ccccc1)c1ccccc1	none (no result: SR-BI HDL uptake, Yeast superoxide, AHR activator, Lipid droplet, SR-BI DiI-HDL act)
COC(=O)[C@]12C[C@H](CC(=O)N3CCN(C(=O)c4ccco4)CC3)C(=O)N(CCC3=CCCCC3)C1=C[C@H](COCc1ccccc1)O[C@@H]2C	none (no result: SR-BI HDL uptake, Yeast superoxide, AHR activator, Lipid droplet, SR-BI DiI-HDL act)
COc1ccc(CCNC(=O)CC2Oc3ccc(Cl)cc3NC2=O)cc1OC (stereo unspecified)	AHR activator 98 (no result: Lipid droplet) | AHR act confirm inactive | PXR counter 46
CCOC(=O)c1sc(Nc2nc3c(OC)cccc3s2)cc1C	AHR activator 108 | AHR act confirm 88 | PXR counter 61
O=C(Nc1ccccn1)c1ccc2ccccc2n1	AHR activator 84.2 (no result: SR-BI HDL uptake, Lipid droplet, SR-BI DiI-HDL act) | AHR act confirm 167.9 | PXR counter 24.0
O=C1NC(=Nc2ccccc2)/C(=C/c2ccco2)S1	AHR activator 84 | AHR act confirm inactive | PXR counter 20
COc1ccc(CN2CN3CCc4ccccc4C3CS2(=O)=O)cc1 (stereo unspecified)	none (no result: SR-BI HDL uptake, Yeast superoxide, AHR activator, Lipid droplet, SR-BI DiI-HDL act)
O=C(Nc1nccs1)c1sc2cc(Cl)ccc2c1Cl	AHR activator 80.3 (no result: Lipid droplet) | AHR act confirm 110.0 | PXR counter 18.1
O=C(Nc1ccc(Cl)cc1)c1ccc(Br)cc1F	AHR activator 96.9 | AHR act confirm 130.5 | PXR counter 64.8
Cc1sc(NC(=O)COc2ccccc2)c(C#N)c1-c1ccccc1	none
Cc1ccc2nc(C)cc(N/N=C/c3cccnc3)c2c1	none

Screens from PubChem.
